Data from ChEMBL document CHEMBL1132986, “Novel and selective calcitonin-inducing agents” (J Med Chem, 2000).

Columns and labels:
C3 cells [1] = assay: Calcitonin (CT) secretion/RIA assay to measure the ability of compound to increase cellular levels and secretion of human CT.
Phosphodiesterase 4 [2] = biological target: T1, Phosphodiesterase 4 (Homo sapiens, UniProt P27815+Q08499+Q07343+Q08493); assay: PDE4 30 assay to measure the percent rolipram activity of the PDE4 assay at 30 uM concentration of the compound.; format: protein assay
In short: (§1)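 U937 PDE4 preparation, 1 µM [3H]cAMP, 37 °C, test compound at 30 µM. Activity scaled to rolipram: no rolipram inhibition = 0%, full rolipram inhibition (10 µM) = 100%.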

C3 cells [3] = assay: CT-luci reporter gene assay to measure the ability to increase transcription of a […] linked to the human CT gene.
Phosphodiesterase 4 [4] = biological target: T1, Phosphodiesterase 4; assay: PDE4 30 assay to measure the percent rolipram activity of the PDE4 assay at 30 micro M concentration of the compound.; format: protein assay
In short: as §1

Phosphodiesterase 4 [5] = biological target: T1, Phosphodiesterase 4; assay: Percent rolipram activity at 30 uM (PDE 30 assay); format: protein assay
In short: as §1

Rattus norvegicus [6] = assay: The compound was tested for its bone protection activity at 30 mg/kg/day by intra peritoneal administration.; format: functional
In short: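 Mature female Sprague-Dawley rats, bilaterally ovariectomized or sham-operated, 4-5 days recovery; compound in 1% Tween 80 in saline, i.p. 30 mg/kg/day for 4 weeks; 7-8 rats per group. Proximal tibia trabecular BMD by QCT under ketamine/xylazine/acepromazine; % protection with OVX = 0%, sham = 100%; p < 0.05.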

C3 cells [7] = assay: CT-luci reporter gene assay to measure the ability to increase transcription of a […] linked to the human CT gene.; remark: listed apart in the source
Phosphodiesterase 4 [8] = biological target: T1, Phosphodiesterase 4; assay: Concentration at which 50% of the activity of the Phosphodiesterase 4 from Human U937 cells is inhibited; format: cell-based; details: u-937
Rattus norvegicus [9] = assay: The compound was tested for its bone protection activity at 50 mg/kg/day by oral administration.

## CCCCn1c(=O)c2c(ncn2S(=O)(=O)c2ccc(NO)cc2)n(CCCC)c1=O
C3 cells [1]
  CTS: 5.6
Phosphodiesterase 4 [2]
  PDE4 inhibition relative to rolipram: 18%
C3 cells [3]
  TAR: 2

## CCCCn1c(=O)n(CC2CCC2)c(=O)c2c1ncn2S(=O)(=O)c1ccc(OC)c(OC)c1
Phosphodiesterase 4 [4]
  PDE4 inhibition relative to rolipram: 87%
C3 cells [1]
  CTS: 0.9
C3 cells [3]
  TAR: 2.9

## CCCCn1c(=O)c2c(ncn2CC(C)=O)n(CCCC)c1=O [DENBUFYLLINE]
Phosphodiesterase 4 [5]
  Rolipram activity: 100%
C3 cells [1]
  CTS: 3.5
Rattus norvegicus [6]
  Protection: 49%
C3 cells [3]
  TAR: 2.1

## CCCCn1c(=O)c2c(nc(C)n2S(=O)(=O)c2cccc([N+](=O)[O-])c2)n(CCCC)c1=O
Phosphodiesterase 4 [4]
  PDE4 inhibition relative to rolipram: 85%
C3 cells [1]
  CTS: 3.7
C3 cells [3]
  TAR: 1.8

## CCCCn1c(=O)[nH]c(=O)c2c1ncn2S(=O)(=O)c1ccc(OC)c(OC)c1
Phosphodiesterase 4 [4]
  PDE4 inhibition relative to rolipram: 25%
C3 cells [1]
  CTS: 0.8
C3 cells [3]
  TAR: 1.3

## CCCCn1c(=O)c2c(nc(C)n2S(=O)(=O)CCCCl)n(CCCC)c1=O
Phosphodiesterase 4 [4]
  PDE4 inhibition relative to rolipram: 95%
C3 cells [1]
  CTS: 4.1
C3 cells [3]
  TAR: 1.7

## CCCCn1c(=O)c2c(ncn2S(=O)(=O)c2cc(F)ccc2C)n(CCCC)c1=O
C3 cells [1]
  CTS: 6.6
C3 cells [7]
  TAR: 2.8
Phosphodiesterase 4 [2]
  PDE4 inhibition relative to rolipram: 86%

## CCCCn1c(=O)c2c(ncn2S(=O)(=O)CCCC)n(CCCC)c1=O
C3 cells [1]
  CTS: 4.7
Rattus norvegicus [6]
  Protection: 23%
C3 cells [7]
  TAR: 2
Phosphodiesterase 4 [2]
  PDE4 inhibition relative to rolipram: 15%

## CCCCn1c(=O)c2c(ncn2S(=O)(=O)c2ccc(OC)cc2)n(CCCC)c1=O
C3 cells [1]
  CTS: 4.6
C3 cells [7]
  TAR: 1.9
Phosphodiesterase 4 [2]
  PDE4 inhibition relative to rolipram: 49%

## CCCCn1c(=O)c2c(ncn2S(=O)(=O)c2cc(C)c(Cl)cc2C)n(CCCC)c1=O
Phosphodiesterase 4 [4]
  PDE4 inhibition relative to rolipram: 72%
C3 cells [1]
  CTS: 5.3
Rattus norvegicus [6]
  Protection: 52%
Phosphodiesterase 4 [8]
  IC50: 23.3 µM
C3 cells [3]
  TAR: 2.5

## CCCCn1c(=O)c2c(ncn2S(=O)(=O)c2cccc3ccccc23)n(CCCC)c1=O
Phosphodiesterase 4 [4]
  PDE4 inhibition relative to rolipram: 17%
C3 cells [1]
  CTS: 4.5
Rattus norvegicus [6]
  Protection: 37%
C3 cells [3]
  TAR: 2.5

## CCCCn1c(=O)c2c(ncn2S(=O)(=O)CCC)n(CCCC)c1=O
C3 cells [1]
  CTS: 2.2
C3 cells [7]
  TAR: 2.3
Phosphodiesterase 4 [2]
  PDE4 inhibition relative to rolipram: 54%

## CCCCn1c(=O)c2c(nc(C)n2S(=O)(=O)c2ccc(OC)c(OC)c2)n(CCCC)c1=O
Phosphodiesterase 4 [4]
  PDE4 inhibition relative to rolipram: 100%
C3 cells [1]
  CTS: 2.6
C3 cells [3]
  TAR: 1.5

## CCCCn1c(=O)c2c(ncn2S(=O)(=O)c2ccccc2C(=O)OC)n(CCCC)c1=O
C3 cells [1]
  CTS: 3.1
C3 cells [7]
  TAR: 3.5
Phosphodiesterase 4 [8]
  IC50: 1.3 µM
Phosphodiesterase 4 [2]
  PDE4 inhibition relative to rolipram: 61%

## CCCCn1c(=O)c2c(ncn2S(=O)(=O)c2ccccc2)n(CCCC)c1=O
C3 cells [1]
  CTS: 3.9
C3 cells [7]
  TAR: 1.9
Phosphodiesterase 4 [2]
  PDE4 inhibition relative to rolipram: 5%

## CCCCn1c(=O)c2c(ncn2S(=O)(=O)c2ccccc2F)n(CCCC)c1=O
C3 cells [1]
  CTS: 1.7
C3 cells [7]
  TAR: 2
Phosphodiesterase 4 [2]
  PDE4 inhibition relative to rolipram: 53%

## CCCCn1c(=O)c2c(ncn2S(=O)(=O)c2ccc(OC(F)(F)F)cc2)n(CCCC)c1=O
C3 cells [1]
  CTS: 4.9
Phosphodiesterase 4 [2]
  PDE4 inhibition relative to rolipram: 0%
C3 cells [3]
  TAR: 2

## CCCCn1c(=O)c2c(ncn2S(=O)(=O)CCCCl)n(CCCC)c1=O
C3 cells [1]
  CTS: 3.6
Rattus norvegicus [6]
  Protection: 47%
C3 cells [7]
  TAR: 2.1
Phosphodiesterase 4 [8]
  IC50: 4.1 µM
Phosphodiesterase 4 [2]
  PDE4 inhibition relative to rolipram: 71%
Rattus norvegicus [9]
  Protection: 50%

## CCCCOc1ccc(S(=O)(=O)n2cnc3c2c(=O)n(CCCC)c(=O)n3CCCC)cc1
C3 cells [1]
  CTS: 5
Phosphodiesterase 4 [2]
  PDE4 inhibition relative to rolipram: 54%
C3 cells [3]
  TAR: 2.2

## CCCCn1c(=O)n(CCC(C)C)c(=O)c2c1ncn2S(=O)(=O)c1ccc(OC)c(OC)c1
Phosphodiesterase 4 [4]
  PDE4 inhibition relative to rolipram: 86%
C3 cells [1]
  CTS: 3.7
C3 cells [3]
  TAR: 2.6

## CCCCn1c(=O)c2c(ncn2S(=O)(=O)c2cc(C)ccc2C)n(CCCC)c1=O
C3 cells [1]
  CTS: 6.6
C3 cells [7]
  TAR: 2.6
Phosphodiesterase 4 [2]
  PDE4 inhibition relative to rolipram: 92%

## CCCCn1c(=O)c2c(ncn2S(=O)(=O)c2ccc(OC)c(OC)c2)n(CCCC)c1=O
C3 cells [1]
  CTS: 4.7
Rattus norvegicus [6]
  Protection: 35%
Phosphodiesterase 4 [8]
  IC50: 1.2 µM
Phosphodiesterase 4 [2]
  PDE4 inhibition relative to rolipram: 59%
C3 cells [3]
  TAR: 2.5

## CCCCn1c(=O)c2c(ncn2S(=O)(=O)c2c(C)cc(C)cc2C)n(CCCC)c1=O
Phosphodiesterase 4 [4]
  PDE4 inhibition relative to rolipram: 58%
C3 cells [1]
  CTS: 4
Rattus norvegicus [6]
  Protection: 50%
Phosphodiesterase 4 [8]
  IC50: 6 µM
C3 cells [3]
  TAR: 1.9

## CCCCn1c(=O)n(CC=C(C)C)c(=O)c2c1ncn2S(=O)(=O)c1ccc(OC)c(OC)c1
Phosphodiesterase 4 [4]
  PDE4 inhibition relative to rolipram: 77%
C3 cells [1]
  CTS: 3.7
C3 cells [3]
  TAR: 2.8

## CCCCn1c(=O)c2c(ncn2S(C)(=O)=O)n(CCCC)c1=O
C3 cells [1]
  CTS: 4.7
C3 cells [7]
  TAR: 1.9
Phosphodiesterase 4 [8]
  IC50: 25.2 µM
Phosphodiesterase 4 [2]
  PDE4 inhibition relative to rolipram: 84%

## CCCCn1c(=O)c2c(ncn2S(=O)(=O)c2cccc([N+](=O)[O-])c2)n(CCCC)c1=O
C3 cells [1]
  CTS: 2.9
Rattus norvegicus [6]
  Protection: 30%
C3 cells [7]
  TAR: 2
Phosphodiesterase 4 [2]
  PDE4 inhibition relative to rolipram: 37%

## CCCCCCCCS(=O)(=O)n1cnc2c1c(=O)n(CCCC)c(=O)n2CCCC
C3 cells [1]
  CTS: 4.7
C3 cells [7]
  TAR: 2.1
Phosphodiesterase 4 [2]
  PDE4 inhibition relative to rolipram: 12%

## CCCCn1c(=O)c2c(ncn2S(=O)(=O)c2ccc(C(C)(C)C)cc2)n(CCCC)c1=O
Phosphodiesterase 4 [4]
  PDE4 inhibition relative to rolipram: 33%
C3 cells [1]
  CTS: 5.1
C3 cells [3]
  TAR: 1.8

## CCCCn1c(=O)n(CC2CC2)c(=O)c2c1ncn2S(=O)(=O)c1ccc(OC)c(OC)c1
Phosphodiesterase 4 [4]
  PDE4 inhibition relative to rolipram: 97%
C3 cells [1]
  CTS: 0.7
C3 cells [3]
  TAR: 2.8

## CCCCn1c(=O)c2c(nc(C)n2S(=O)(=O)c2ccccc2)n(CCCC)c1=O
Phosphodiesterase 4 [4]
  PDE4 inhibition relative to rolipram: 100%
C3 cells [1]
  CTS: 4
C3 cells [3]
  TAR: 1.7

## CCCCn1c(=O)c2c(nc(C)n2S(=O)(=O)c2cccc3ccccc23)n(CCCC)c1=O
Phosphodiesterase 4 [4]
  PDE4 inhibition relative to rolipram: 94%
C3 cells [1]
  CTS: 2.2
C3 cells [3]
  TAR: 1.7

## CCCCCCCCn1c(=O)c2c(ncn2S(=O)(=O)c2ccc(OC)c(OC)c2)n(CCCC)c1=O
Phosphodiesterase 4 [4]
  PDE4 inhibition relative to rolipram: 0%
C3 cells [1]
  CTS: 1.1
C3 cells [3]
  TAR: 0.7

## CCCCn1c(=O)c2c(ncn2S(=O)(=O)Cc2ccccc2)n(CCCC)c1=O
Phosphodiesterase 4 [4]
  PDE4 inhibition relative to rolipram: 7%
C3 cells [1]
  CTS: 5.1
Rattus norvegicus [6]
  Protection: 25%
Phosphodiesterase 4 [8]
  IC50: 3.2 µM
C3 cells [3]
  TAR: 2.3

## CCCCn1c(=O)c2c(ncn2S(=O)(=O)c2cccs2)n(CCCC)c1=O
Phosphodiesterase 4 [4]
  PDE4 inhibition relative to rolipram: 48%
C3 cells [1]
  CTS: 2.9
C3 cells [3]
  TAR: 2.2
